# Test results taken from ChEMBL document CHEMBL4765448, “Multiple biological active 4-aminopyrazoles containing trifluoromethyl and their 4-nitroso-precursors: Synthesis and evaluation” (Eur J Med Chem, 2020).
# Activity calls are given as the source filed them. The rule behind the calls is not given here.
# System: Streptococcus pyogenes
# Test: Antibacterial activity against Streptococcus pyogenes
# Assay type: functional
# Conditions: not given
row,SMILES,MIC
1,CS(=O)(=O)c1ccc(-n2nc(C(F)(F)F)c(N)c2-c2ccccc2)cc1.Cl,> 250 µg/mL
2,Cl.Cn1nc(C(F)(F)F)c(N)c1-c1cccs1,> 250 µg/mL

# System: Proteus vulgaris
# Test: Antibacterial activity against Proteus vulgaris
# Assay type: functional
# Conditions: not given
row,SMILES,MIC
1,Cn1nc(C(F)(F)F)c(N=O)c1-c1ccco1,> 500 µg/mL
2,CN[C@@H]1[C@H](O)[C@H](NC)[C@H]2O[C@@]3(O)C(=O)C[C@@H](C)O[C@H]3O[C@@H]2[C@H]1O [SPECTINOMYCIN],1.25 µg/mL
3,CS(=O)(=O)c1ccc(-n2nc(C(F)(F)F)c(N)c2-c2ccccc2)cc1.Cl,> 250 µg/mL
4,Cl.Cn1nc(C(F)(F)F)c(N)c1-c1cccs1,> 250 µg/mL

# System: not listed separately
# Test: Antioxidant activity assessed as ABTS radical scavenging activity measured after 1 hr by UV-vis spectrophotometric method
# Assay type: functional
# Conditions: not given
# In short: (§1)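 ABTS cation-radical decolorization was read spectrophotometrically as the fall in absorbance after 1 h. Trolox was the reference. TEAC was taken as the ratio of concentration-response slopes, test/Trolox, and IC50 was also derived. Data are mean ± SEM, n = 3.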
row,SMILES,IC50
1,O=C1O[C@H]([C@@H](O)CO)C(O)=C1O [ASCORBIC ACID],21.6 µM
2,Cc1ccc(-c2[nH]nc(C(F)(F)F)c2N)cc1,13.4 µM

# System: Trichophyton tonsurans
# Test: Antifungal activity against Trichophyton tonsurans
# Assay type: functional
# Conditions: not given
row,SMILES,MIC
1,Cn1nc(C(F)(F)F)c(N=O)c1-c1ccco1,12.5 µg/mL
2,Cl.Cn1nc(C(F)(F)F)c(N)c1-c1cccs1,> 200 µg/mL

# System: Pseudomonas aeruginosa
# Test: Antibacterial activity against Pseudomonas aeruginosa
# Assay type: functional
# Conditions: not given
row,SMILES,MIC
1,Cn1nc(C(F)(F)F)c(N=O)c1-c1ccco1,> 500 µg/mL
2,CN[C@@H]1[C@H](O)[C@H](NC)[C@H]2O[C@@]3(O)C(=O)C[C@@H](C)O[C@H]3O[C@@H]2[C@H]1O [SPECTINOMYCIN],2.5 µg/mL
3,CS(=O)(=O)c1ccc(-n2nc(C(F)(F)F)c(N)c2-c2ccccc2)cc1.Cl,> 250 µg/mL
4,Cl.Cn1nc(C(F)(F)F)c(N)c1-c1cccs1,> 250 µg/mL

# System: Rattus norvegicus
# Test: Antiinflammatory activity in rat model of carrageenan-induced paw edema assessed as inhibition of hind paw swelling at 15 mg/kg, ip measured after 5 hrs
# Assay type: functional, organism-based
# Conditions: not given
row,SMILES,Activity
1,Cn1nc(C(F)(F)F)c(N=O)c1-c1ccco1,Active
2,Cc1ccc(-c2[nH]nc(C(F)(F)F)c2N)cc1,Active
3,CS(=O)(=O)c1ccc(-n2nc(C(F)(F)F)c(N)c2-c2ccccc2)cc1.Cl,Active
4,Cl.Cn1nc(C(F)(F)F)c(N)c1-c1cccs1,Active

# System: Escherichia coli
# Test: Antibacterial activity against Escherichia coli
# Assay type: functional
# Conditions: not given
row,SMILES,MIC
1,Cn1nc(C(F)(F)F)c(N=O)c1-c1ccco1,> 500 µg/mL
2,CN[C@@H]1[C@H](O)[C@H](NC)[C@H]2O[C@@]3(O)C(=O)C[C@@H](C)O[C@H]3O[C@@H]2[C@H]1O [SPECTINOMYCIN],15.6 µg/mL
3,CS(=O)(=O)c1ccc(-n2nc(C(F)(F)F)c(N)c2-c2ccccc2)cc1.Cl,> 250 µg/mL
4,Cl.Cn1nc(C(F)(F)F)c(N)c1-c1cccs1,> 250 µg/mL

# System: Citrobacter braakii
# Test: Antibacterial activity against Citrobacter braakii
# Assay type: functional
# Conditions: not given
row,SMILES,MIC
1,Cn1nc(C(F)(F)F)c(N=O)c1-c1ccco1,> 500 µg/mL
2,CN[C@@H]1[C@H](O)[C@H](NC)[C@H]2O[C@@]3(O)C(=O)C[C@@H](C)O[C@H]3O[C@@H]2[C@H]1O [SPECTINOMYCIN],31.2 µg/mL
3,CS(=O)(=O)c1ccc(-n2nc(C(F)(F)F)c(N)c2-c2ccccc2)cc1.Cl,> 250 µg/mL
4,Cl.Cn1nc(C(F)(F)F)c(N)c1-c1cccs1,> 250 µg/mL

# System: Trichophyton interdigitale
# Test: Antifungal activity against Trichophyton mentagrophytes var. interdigitale
# Assay type: functional
# Conditions: not given
row,SMILES,MIC
1,Cn1nc(C(F)(F)F)c(N=O)c1-c1ccco1,25 µg/mL
2,Cl.Cn1nc(C(F)(F)F)c(N)c1-c1cccs1,200 µg/mL

# System: Epidermophyton floccosum
# Test: Antifungal activity against Epidermophyton floccosum
# Assay type: functional
# Conditions: not given
row,SMILES,MIC
1,Cn1nc(C(F)(F)F)c(N=O)c1-c1ccco1,12.5 µg/mL
2,Cl.Cn1nc(C(F)(F)F)c(N)c1-c1cccs1,> 200 µg/mL

# System: Rattus norvegicus
# Test: Analgesic activity in rat assessed as prolongation of latency period at 15 mg/kg, ip measured after 1 hr by hot-plate test relative to control
# Assay type: functional
# Conditions: not given
# In short: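 Hot-plate test in rats. Compounds were given by intraperitoneal injection. Latency was read at 1 h and, for some compounds, also at 2 h after dosing. Results are expressed as % prolongation of the latent period versus vehicle-treated control. Significance was given as p-values.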
row,SMILES,Activity
1,Cn1nc(C(F)(F)F)c(N=O)c1-c1ccco1,inactive

# System: Trichophyton rubrum
# Test: Antifungal activity against Trichophyton rubrum
# Assay type: functional
# Conditions: not given
row,SMILES,MIC
1,Cn1nc(C(F)(F)F)c(N=O)c1-c1ccco1,12.5 µg/mL
2,Cl.Cn1nc(C(F)(F)F)c(N)c1-c1cccs1,> 200 µg/mL

# System: Microsporum canis
# Test: Antifungal activity against Microsporum canis
# Assay type: functional
# Conditions: not given
row,SMILES,MIC
1,Cn1nc(C(F)(F)F)c(N=O)c1-c1ccco1,12.5 µg/mL
2,Cl.Cn1nc(C(F)(F)F)c(N)c1-c1cccs1,> 200 µg/mL

# System: Staphylococcus aureus
# Test: Antibacterial activity against methicillin resistant Staphylococcus aureus
# Assay type: functional
# Conditions: not given
row,SMILES,MIC
1,Cn1nc(C(F)(F)F)c(N=O)c1-c1ccco1,31.2 µg/mL

# System: Klebsiella pneumoniae
# Test: Antibacterial activity against Klebsiella pneumoniae
# Assay type: functional
# Conditions: not given
row,SMILES,MIC
1,Cn1nc(C(F)(F)F)c(N=O)c1-c1ccco1,> 500 µg/mL
2,CN[C@@H]1[C@H](O)[C@H](NC)[C@H]2O[C@@]3(O)C(=O)C[C@@H](C)O[C@H]3O[C@@H]2[C@H]1O [SPECTINOMYCIN],15.6 µg/mL
3,CS(=O)(=O)c1ccc(-n2nc(C(F)(F)F)c(N)c2-c2ccccc2)cc1.Cl,> 250 µg/mL
4,Cl.Cn1nc(C(F)(F)F)c(N)c1-c1cccs1,> 250 µg/mL

# System: Staphylococcus aureus
# Test: Antibacterial activity against Staphylococcus aureus
# Assay type: functional
# Conditions: not given
row,SMILES,MIC
1,Cn1nc(C(F)(F)F)c(N=O)c1-c1ccco1,15.6 µg/mL
2,CN[C@@H]1[C@H](O)[C@H](NC)[C@H]2O[C@@]3(O)C(=O)C[C@@H](C)O[C@H]3O[C@@H]2[C@H]1O [SPECTINOMYCIN],31.2 µg/mL
3,CS(=O)(=O)c1ccc(-n2nc(C(F)(F)F)c(N)c2-c2ccccc2)cc1.Cl,> 250 µg/mL
4,Cl.Cn1nc(C(F)(F)F)c(N)c1-c1cccs1,> 250 µg/mL

# System: Neisseria gonorrhoeae
# Test: Antibacterial activity against Neisseria gonorrhoeae
# Assay type: functional
# Conditions: not given
row,SMILES,MIC
1,Cn1nc(C(F)(F)F)c(N=O)c1-c1ccco1,125 µg/mL
2,CN[C@@H]1[C@H](O)[C@H](NC)[C@H]2O[C@@]3(O)C(=O)C[C@@H](C)O[C@H]3O[C@@H]2[C@H]1O [SPECTINOMYCIN],15.6 µg/mL
3,CS(=O)(=O)c1ccc(-n2nc(C(F)(F)F)c(N)c2-c2ccccc2)cc1.Cl,250 µg/mL
4,Cl.Cn1nc(C(F)(F)F)c(N)c1-c1cccs1,> 250 µg/mL

# System: Shigella flexneri
# Test: Antibacterial activity against Shigella flexneri
# Assay type: functional
# Conditions: not given
row,SMILES,MIC
1,Cn1nc(C(F)(F)F)c(N=O)c1-c1ccco1,> 500 µg/mL
2,CN[C@@H]1[C@H](O)[C@H](NC)[C@H]2O[C@@]3(O)C(=O)C[C@@H](C)O[C@H]3O[C@@H]2[C@H]1O [SPECTINOMYCIN],7.8 µg/mL
3,CS(=O)(=O)c1ccc(-n2nc(C(F)(F)F)c(N)c2-c2ccccc2)cc1.Cl,> 250 µg/mL
4,Cl.Cn1nc(C(F)(F)F)c(N)c1-c1cccs1,> 250 µg/mL

# System: Nannizzia gypsea
# Test: Antifungal activity against Trichophyton gypseum
# Assay type: functional
# Conditions: not given
row,SMILES,MIC
1,Cn1nc(C(F)(F)F)c(N=O)c1-c1ccco1,50 µg/mL
2,Cl.Cn1nc(C(F)(F)F)c(N)c1-c1cccs1,> 200 µg/mL

# System: Trichophyton violaceum
# Test: Antifungal activity against Trichophyton violaceum
# Assay type: functional
# Conditions: not given
row,SMILES,MIC
1,Cn1nc(C(F)(F)F)c(N=O)c1-c1ccco1,6.25 µg/mL
2,Cl.Cn1nc(C(F)(F)F)c(N)c1-c1cccs1,> 200 µg/mL

# System: Candida albicans
# Test: Antifungal activity against Candida albicans
# Assay type: functional
# Conditions: not given
row,SMILES,MIC
1,Cn1nc(C(F)(F)F)c(N=O)c1-c1ccco1,inactive
2,Cl.Cn1nc(C(F)(F)F)c(N)c1-c1cccs1,> 200 µg/mL

# System: Mycobacterium tuberculosis
# Test: Antitubercular activity against Mycobacterium tuberculosis H37Rv
# Assay type: functional
# Conditions: not given
# In short: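 Mycobacterium tuberculosis strain H37Rv; minimum inhibitory concentration (MIC) taken as the lowest level needed to inhibit bacterial growth; isoniazid and pyrazinamide served as reference drugs.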
row,SMILES,MIC
1,Cn1nc(C(F)(F)F)c(N=O)c1-c1ccco1,12.5 µg/mL
2,Cl.Cn1nc(C(F)(F)F)c(N)c1-c1cccs1,12.5 µg/mL

# System: Serratia marcescens
# Test: Antibacterial activity against Serratia marcescens
# Assay type: functional
# Conditions: not given
row,SMILES,MIC
1,Cn1nc(C(F)(F)F)c(N=O)c1-c1ccco1,> 500 µg/mL
2,CN[C@@H]1[C@H](O)[C@H](NC)[C@H]2O[C@@]3(O)C(=O)C[C@@H](C)O[C@H]3O[C@@H]2[C@H]1O [SPECTINOMYCIN],15.6 µg/mL
3,CS(=O)(=O)c1ccc(-n2nc(C(F)(F)F)c(N)c2-c2ccccc2)cc1.Cl,> 250 µg/mL
4,Cl.Cn1nc(C(F)(F)F)c(N)c1-c1cccs1,> 250 µg/mL

# System: not listed separately
# Test: Selectivity index, ratio of IC50 for HDF cells to IC50 for human HeLa cells
# Assay type: toxicity
# Conditions: HDF cells versus HeLa cells, read-out: Ratio IC50
row,SMILES,selectivity ratio
1,Cl.Cn1nc(C(F)(F)F)c(N)c1-c1cccs1,> 2.05

# System: HeLa
# Test: Cytotoxicity against human HeLa cells
# Assay type: functional, cell-based
# Conditions: not given
row,SMILES,Activity
1,Cl.Cn1nc(C(F)(F)F)c(N)c1-c1cccs1,Dose-dependent effect

# Same assay, conditions: Homo sapiens, HeLa; read-out: IC50
row,SMILES,IC50
1,Cl.Cn1nc(C(F)(F)F)c(N)c1-c1cccs1,48.7 µM

# Same assay, conditions: hela
row,SMILES,IC50
1,CS(=O)(=O)c1ccc(-n2nc(C(F)(F)F)c(N)c2-c2ccccc2)cc1.Cl,Not Active

# System: NHDF
# Test: Cytotoxicity against HDF cells
# Assay type: cell-based, Homo sapiens
# Conditions: nhdf
row,SMILES,IC50
1,CS(=O)(=O)c1ccc(-n2nc(C(F)(F)F)c(N)c2-c2ccccc2)cc1.Cl,Not Active
2,Cl.Cn1nc(C(F)(F)F)c(N)c1-c1cccs1,Not Active

# System: not listed separately
# Test: Antioxidant activity assessed as trolox equivalent of ABTS radical scavenging activity measured after 1 hr by UV-vis spectrophotometric method
# Assay type: functional
# Conditions: not given
# In short: as §1
row,SMILES,Activity
1,Cn1nc(C(F)(F)F)c(N=O)c1-c1ccco1,0.02 equiv
2,Cc1ccc(-c2[nH]nc(C(F)(F)F)c2N)cc1,1.43 equiv
3,CS(=O)(=O)c1ccc(-n2nc(C(F)(F)F)c(N)c2-c2ccccc2)cc1.Cl,inactive
4,Cl.Cn1nc(C(F)(F)F)c(N)c1-c1cccs1,0.1 equiv
